Reference: the M2OR odorant receptor database

Key:
Conditions in all cases: stereoisomer not certain
UniProt Q8VGC6 = molecular target: T1, UniProt Q8VGC6
T1 sequence (whole entry): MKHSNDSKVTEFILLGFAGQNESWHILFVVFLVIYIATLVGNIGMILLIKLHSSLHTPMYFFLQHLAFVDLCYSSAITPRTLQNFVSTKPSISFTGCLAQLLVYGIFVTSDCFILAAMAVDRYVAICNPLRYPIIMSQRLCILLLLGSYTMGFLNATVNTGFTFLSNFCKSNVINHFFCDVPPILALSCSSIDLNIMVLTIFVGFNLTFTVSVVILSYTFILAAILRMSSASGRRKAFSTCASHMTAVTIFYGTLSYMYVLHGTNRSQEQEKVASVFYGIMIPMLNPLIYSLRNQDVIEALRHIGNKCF
Summary of the method: (§1)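 Assay methods differ from source to source, frequently being transient luciferase assays in mammalian cell lines. For each receptor–molecule pair, the label responsive (active) applies when the original authors judged the measured signal statistically different from baseline, and non-responsive (inactive) applies otherwise.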

UniProt Q8VGD7 = molecular target: T2, UniProt Q8VGD7
T2 sequence (whole entry): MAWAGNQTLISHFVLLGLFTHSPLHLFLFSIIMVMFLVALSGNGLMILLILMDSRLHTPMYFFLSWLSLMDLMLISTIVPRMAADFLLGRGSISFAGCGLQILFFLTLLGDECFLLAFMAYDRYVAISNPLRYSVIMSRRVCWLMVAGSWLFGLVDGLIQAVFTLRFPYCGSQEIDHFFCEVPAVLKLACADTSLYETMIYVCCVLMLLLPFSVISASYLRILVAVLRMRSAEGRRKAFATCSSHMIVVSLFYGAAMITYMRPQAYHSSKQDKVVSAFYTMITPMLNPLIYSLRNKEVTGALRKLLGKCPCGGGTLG
Summary of the method: as §1

UniProt Q8VGH1 = molecular target: T3, UniProt Q8VGH1
T3 sequence (whole entry): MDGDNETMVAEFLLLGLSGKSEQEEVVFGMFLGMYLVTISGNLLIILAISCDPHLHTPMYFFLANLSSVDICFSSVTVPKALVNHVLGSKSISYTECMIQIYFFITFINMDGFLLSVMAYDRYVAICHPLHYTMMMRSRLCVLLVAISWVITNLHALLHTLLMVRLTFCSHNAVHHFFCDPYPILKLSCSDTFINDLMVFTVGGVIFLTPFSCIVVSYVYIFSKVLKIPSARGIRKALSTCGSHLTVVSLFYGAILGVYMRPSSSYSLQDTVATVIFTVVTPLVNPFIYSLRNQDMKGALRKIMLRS
Summary of the method: as §1

UniProt Q8VGJ1 = molecular target: T4, UniProt Q8VGJ1
T4 sequence (whole entry): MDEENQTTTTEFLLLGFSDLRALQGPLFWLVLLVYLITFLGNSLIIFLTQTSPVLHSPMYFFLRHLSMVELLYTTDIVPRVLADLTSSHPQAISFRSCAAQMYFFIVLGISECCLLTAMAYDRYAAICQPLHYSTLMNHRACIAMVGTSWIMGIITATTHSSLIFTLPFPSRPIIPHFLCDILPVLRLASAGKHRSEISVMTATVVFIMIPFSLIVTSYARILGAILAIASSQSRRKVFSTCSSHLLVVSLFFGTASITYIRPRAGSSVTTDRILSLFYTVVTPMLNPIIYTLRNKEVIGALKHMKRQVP
Summary of the method: as §1

UniProt Q8VGJ3 = molecular target: T5, UniProt Q8VGJ3
T5 sequence (whole entry): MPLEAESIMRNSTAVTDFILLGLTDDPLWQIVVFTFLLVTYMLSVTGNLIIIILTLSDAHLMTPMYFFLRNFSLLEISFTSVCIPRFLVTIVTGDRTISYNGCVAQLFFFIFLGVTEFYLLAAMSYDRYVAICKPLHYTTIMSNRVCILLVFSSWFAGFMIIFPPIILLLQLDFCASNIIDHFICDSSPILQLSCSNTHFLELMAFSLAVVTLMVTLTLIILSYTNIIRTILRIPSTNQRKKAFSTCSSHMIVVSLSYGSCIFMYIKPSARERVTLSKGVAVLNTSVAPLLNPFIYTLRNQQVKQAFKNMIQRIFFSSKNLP
Summary of the method: as §1

UniProt Q8VGJ5 = molecular target: T6, UniProt Q8VGJ5
T6 sequence (whole entry): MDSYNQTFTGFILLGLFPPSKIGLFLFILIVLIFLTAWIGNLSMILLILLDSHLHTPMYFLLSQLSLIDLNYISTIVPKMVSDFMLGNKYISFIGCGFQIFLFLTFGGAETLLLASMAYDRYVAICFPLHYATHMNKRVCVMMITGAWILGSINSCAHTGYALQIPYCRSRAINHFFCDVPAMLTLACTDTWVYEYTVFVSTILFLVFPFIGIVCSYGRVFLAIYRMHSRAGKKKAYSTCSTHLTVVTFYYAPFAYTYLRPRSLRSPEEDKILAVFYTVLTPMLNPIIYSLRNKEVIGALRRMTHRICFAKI
Summary of the method: as §1

UniProt Q8VGL0 = molecular target: T7, UniProt Q8VGL0
T7 sequence (whole entry): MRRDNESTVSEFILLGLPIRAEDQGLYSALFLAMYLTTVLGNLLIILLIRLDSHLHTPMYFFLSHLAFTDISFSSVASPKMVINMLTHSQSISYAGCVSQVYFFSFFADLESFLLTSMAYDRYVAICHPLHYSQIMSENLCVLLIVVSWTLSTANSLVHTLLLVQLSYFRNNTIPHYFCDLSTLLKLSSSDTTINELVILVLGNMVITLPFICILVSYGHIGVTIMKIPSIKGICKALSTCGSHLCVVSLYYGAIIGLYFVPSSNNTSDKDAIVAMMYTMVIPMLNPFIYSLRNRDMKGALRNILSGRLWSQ
Summary of the method: as §1

UniProt Q8VGL7 = molecular target: T8, UniProt Q8VGL7
T8 sequence (whole entry): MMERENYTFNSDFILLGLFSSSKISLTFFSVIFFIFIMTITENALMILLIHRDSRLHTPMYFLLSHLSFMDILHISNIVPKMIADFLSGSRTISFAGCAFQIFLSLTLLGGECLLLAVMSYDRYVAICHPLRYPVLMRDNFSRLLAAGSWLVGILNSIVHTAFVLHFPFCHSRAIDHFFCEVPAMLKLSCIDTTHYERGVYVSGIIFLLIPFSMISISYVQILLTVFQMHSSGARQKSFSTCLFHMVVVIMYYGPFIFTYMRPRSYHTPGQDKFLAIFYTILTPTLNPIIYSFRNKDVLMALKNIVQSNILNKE
Summary of the method: as §1

UniProt Q8VGM2 = molecular target: T9, UniProt Q8VGM2
T9 sequence (whole entry): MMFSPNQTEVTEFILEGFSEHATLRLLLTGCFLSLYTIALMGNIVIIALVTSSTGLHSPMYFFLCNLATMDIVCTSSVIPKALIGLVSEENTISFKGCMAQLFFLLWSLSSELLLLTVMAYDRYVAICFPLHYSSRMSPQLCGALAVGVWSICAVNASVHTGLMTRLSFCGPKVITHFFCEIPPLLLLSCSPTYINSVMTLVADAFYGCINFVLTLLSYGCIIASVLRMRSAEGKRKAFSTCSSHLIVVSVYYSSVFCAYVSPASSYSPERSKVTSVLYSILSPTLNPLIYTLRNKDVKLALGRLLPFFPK
Summary of the method: as §1

UniProt Q8VGP6 = molecular target: T10, UniProt Q8VGP6
T10 sequence (whole entry): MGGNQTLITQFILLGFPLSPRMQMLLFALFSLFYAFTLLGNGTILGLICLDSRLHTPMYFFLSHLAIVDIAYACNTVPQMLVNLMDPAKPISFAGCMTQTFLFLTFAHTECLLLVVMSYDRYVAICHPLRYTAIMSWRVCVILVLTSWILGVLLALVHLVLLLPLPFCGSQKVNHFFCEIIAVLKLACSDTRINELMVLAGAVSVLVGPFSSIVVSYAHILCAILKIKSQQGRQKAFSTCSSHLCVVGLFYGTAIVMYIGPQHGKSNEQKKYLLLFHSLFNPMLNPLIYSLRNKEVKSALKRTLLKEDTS
Summary of the method: as §1

UniProt Q8VGQ3 = molecular target: T11, UniProt Q8VGQ3
T11 sequence (whole entry): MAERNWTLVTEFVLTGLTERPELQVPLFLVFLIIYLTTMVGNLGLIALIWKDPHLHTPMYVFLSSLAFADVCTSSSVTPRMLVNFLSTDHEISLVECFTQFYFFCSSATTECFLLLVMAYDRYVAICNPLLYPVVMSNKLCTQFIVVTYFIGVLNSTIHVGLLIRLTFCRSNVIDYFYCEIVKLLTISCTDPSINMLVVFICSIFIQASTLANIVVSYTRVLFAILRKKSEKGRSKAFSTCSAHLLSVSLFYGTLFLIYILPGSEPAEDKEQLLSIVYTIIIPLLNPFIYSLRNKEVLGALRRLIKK
Summary of the method: as §1

UniProt Q8VGT4 = molecular target: T12, UniProt Q8VGT4
T12 sequence (whole entry): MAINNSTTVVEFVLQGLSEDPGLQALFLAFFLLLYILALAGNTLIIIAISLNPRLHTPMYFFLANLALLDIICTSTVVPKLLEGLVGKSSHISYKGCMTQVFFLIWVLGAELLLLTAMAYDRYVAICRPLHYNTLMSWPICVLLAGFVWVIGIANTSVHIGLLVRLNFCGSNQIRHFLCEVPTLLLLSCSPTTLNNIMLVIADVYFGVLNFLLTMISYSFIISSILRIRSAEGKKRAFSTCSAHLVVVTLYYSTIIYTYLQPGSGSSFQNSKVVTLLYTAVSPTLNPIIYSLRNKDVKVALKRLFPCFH
Summary of the method: as §1

UniProt Q8VGU3 = molecular target: T13, UniProt Q8VGU3
T13 sequence (whole entry): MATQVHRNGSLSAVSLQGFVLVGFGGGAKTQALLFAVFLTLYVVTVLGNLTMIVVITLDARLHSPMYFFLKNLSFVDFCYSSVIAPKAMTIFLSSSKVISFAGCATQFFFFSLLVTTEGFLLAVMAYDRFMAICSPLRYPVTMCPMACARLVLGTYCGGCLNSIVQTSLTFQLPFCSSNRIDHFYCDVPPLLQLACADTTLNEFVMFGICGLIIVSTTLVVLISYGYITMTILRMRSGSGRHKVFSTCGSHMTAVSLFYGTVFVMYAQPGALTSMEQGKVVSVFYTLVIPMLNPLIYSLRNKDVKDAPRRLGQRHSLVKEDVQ
Summary of the method: as §1

UniProt Q8VGV1 = molecular target: T14, UniProt Q8VGV1
T14 sequence (whole entry): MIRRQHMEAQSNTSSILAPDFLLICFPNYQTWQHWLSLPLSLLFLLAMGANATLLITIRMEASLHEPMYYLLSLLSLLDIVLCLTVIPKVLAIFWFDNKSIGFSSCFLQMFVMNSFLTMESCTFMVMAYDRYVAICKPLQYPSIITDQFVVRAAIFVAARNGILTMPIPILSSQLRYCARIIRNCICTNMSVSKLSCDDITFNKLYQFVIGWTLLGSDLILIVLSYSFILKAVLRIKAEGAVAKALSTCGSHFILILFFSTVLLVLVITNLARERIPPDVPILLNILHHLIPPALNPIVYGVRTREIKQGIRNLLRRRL
Summary of the method: as §1

UniProt Q8VGV7 = molecular target: T15, UniProt Q8VGV7
T15 sequence (whole entry): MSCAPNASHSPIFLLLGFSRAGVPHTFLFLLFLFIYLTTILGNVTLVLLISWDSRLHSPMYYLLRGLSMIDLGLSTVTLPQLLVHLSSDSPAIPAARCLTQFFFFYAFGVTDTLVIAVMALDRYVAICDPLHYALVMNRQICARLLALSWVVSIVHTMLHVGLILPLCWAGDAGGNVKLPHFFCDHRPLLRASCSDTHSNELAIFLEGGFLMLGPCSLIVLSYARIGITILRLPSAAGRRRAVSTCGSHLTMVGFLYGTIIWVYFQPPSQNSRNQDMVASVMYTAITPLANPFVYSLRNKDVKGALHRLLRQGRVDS
Summary of the method: as §1

UniProt Q8VGW5 = molecular target: T16, UniProt Q8VGW5
T16 sequence (whole entry): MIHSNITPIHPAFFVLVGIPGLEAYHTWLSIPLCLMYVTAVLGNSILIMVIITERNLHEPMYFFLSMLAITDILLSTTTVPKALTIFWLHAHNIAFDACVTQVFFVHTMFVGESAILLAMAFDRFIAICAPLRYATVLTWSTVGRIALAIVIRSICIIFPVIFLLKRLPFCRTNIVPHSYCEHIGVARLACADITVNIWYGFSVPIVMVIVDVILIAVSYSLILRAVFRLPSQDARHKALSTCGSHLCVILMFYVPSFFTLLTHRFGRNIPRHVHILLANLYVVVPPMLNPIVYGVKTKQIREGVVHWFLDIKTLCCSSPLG
Summary of the method: as §1

UniProt Q8VGX3 = molecular target: T17, UniProt Q8VGX3
T17 sequence (whole entry): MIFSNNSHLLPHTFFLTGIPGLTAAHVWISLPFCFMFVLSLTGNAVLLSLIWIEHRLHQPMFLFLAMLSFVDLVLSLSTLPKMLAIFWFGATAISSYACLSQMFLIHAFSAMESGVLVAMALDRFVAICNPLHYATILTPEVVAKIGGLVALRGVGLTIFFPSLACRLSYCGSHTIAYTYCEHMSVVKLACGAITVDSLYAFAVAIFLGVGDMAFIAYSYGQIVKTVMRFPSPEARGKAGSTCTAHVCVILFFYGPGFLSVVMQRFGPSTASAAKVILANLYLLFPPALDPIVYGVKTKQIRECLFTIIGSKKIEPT
Summary of the method: as §1

UniProt Q8VGX5 = molecular target: T18, UniProt Q8VGX5
T18 sequence (whole entry): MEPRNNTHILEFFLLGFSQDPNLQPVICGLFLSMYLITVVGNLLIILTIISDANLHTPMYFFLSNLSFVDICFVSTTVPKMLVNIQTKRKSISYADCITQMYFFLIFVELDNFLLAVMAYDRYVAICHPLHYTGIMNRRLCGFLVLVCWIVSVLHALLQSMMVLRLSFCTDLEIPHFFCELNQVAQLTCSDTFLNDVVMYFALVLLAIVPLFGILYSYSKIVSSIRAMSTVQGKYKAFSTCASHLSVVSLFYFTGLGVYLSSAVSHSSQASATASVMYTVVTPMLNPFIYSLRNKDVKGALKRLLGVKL
Summary of the method: as §1

Measured: odorant receptor agonist call

CCCCCCCCC(=O)O
inactive: UniProt Q8VGD7 | UniProt Q8VGH1 | UniProt Q8VGJ1 | UniProt Q8VGJ3 | UniProt Q8VGJ5 | UniProt Q8VGL0 | UniProt Q8VGL7 | UniProt Q8VGM2 | UniProt Q8VGP6 | UniProt Q8VGQ3 | UniProt Q8VGT4 | UniProt Q8VGU3 | UniProt Q8VGV7 | UniProt Q8VGW5 | UniProt Q8VGX3 | UniProt Q8VGX5
active: UniProt Q8VGC6 | UniProt Q8VGV1

CCCCCCCCCS
inactive: UniProt Q8VGD7 | UniProt Q8VGH1 | UniProt Q8VGJ1 | UniProt Q8VGJ3 | UniProt Q8VGJ5 | UniProt Q8VGL0 | UniProt Q8VGL7 | UniProt Q8VGM2 | UniProt Q8VGQ3 | UniProt Q8VGT4 | UniProt Q8VGU3 | UniProt Q8VGV1 | UniProt Q8VGV7 | UniProt Q8VGX3 | UniProt Q8VGX5
active: UniProt Q8VGC6 | UniProt Q8VGP6
